Screening data from PubChem BioAssay.
Most compounds without a hit are left out; they make up all but 3.8% or so of the library.
MC4R antagonist: MC4R antagonists of cAMP signaling, primary screen, cell-based, TR-FRET, antagonist arm of biased-ligand search; MC4R-expressing cells, MTII-stimulated cAMP, LANCE TR-FRET; inhibition, % at 6.5 µM; Melanocortin receptor 4 (Homo sapiens), P32245; AID 540295, 2011; hit rate 0.48% among 360,000;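 active = inhibition above its plate's cutoff, the mean of tested wells on that plate plus 3 SD, cut at about 29% in these data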;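 also: 0% = Melanotan II alone and 100% = Melanotan II plus saturating MCL0020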
Target sequence (P32245 whole entry, looked up): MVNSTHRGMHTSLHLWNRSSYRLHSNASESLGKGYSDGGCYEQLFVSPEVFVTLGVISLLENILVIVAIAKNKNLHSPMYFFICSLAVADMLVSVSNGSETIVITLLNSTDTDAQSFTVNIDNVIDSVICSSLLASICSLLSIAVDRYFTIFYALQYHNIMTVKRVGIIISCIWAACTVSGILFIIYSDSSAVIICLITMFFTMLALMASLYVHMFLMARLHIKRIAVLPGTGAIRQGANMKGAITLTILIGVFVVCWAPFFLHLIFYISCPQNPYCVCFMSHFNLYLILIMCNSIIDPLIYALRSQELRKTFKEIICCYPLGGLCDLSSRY
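System: U2OS-MC4R stable cell line; Technique: Eu-cAMP/anti-cAMP TR-FRET, emission 671 nm; Repeats: single well per compound; Also added: Melanotan II; Dosing: one concentration, 6.5 µM nominal; Schedule: 30-min compound, 1-h challenge, 1-h detection, room temperature.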
MC4R barr agon: MC4R agonists recruiting beta-arrestin, primary screen, cell-based, luminescence, agonist arm of biased-ligand search; U2OS MC4R beta-arrestin complementation; percent of melanotan II response, DMSO zero; Melanocortin receptor 4 (Homo sapiens), P32245; activation, % at 8.9 µM; hit rate 0.98% among 360,000;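 active = activation above a per-plate cutoff, the mean activation of sample wells on that plate plus 3 SD, cut at about 8% in these data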
Beta cell apopt: inhibitors of cytokine-induced beta cell apoptosis, primary screen, luminescence. INS-1E cytokine-induced death, ATP luminescence, 48 h; percent of positive-control rescue, neutral wells zero. hit rate 0.8% among 300,000. protection from apoptosis, % (no concentration beside the values). AID 435005, 2010;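 active = Every replicate reaches about 75%, or at least half do and their mean reaches it too, limit read from the data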;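 also: 0% = cytokine-treated negative control wells and 100% = positive control rescue; higher means more ATP so stronger rescue from cytokine killing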
ANO1 activ: TMEM16A chloride channel activators or potentiators, primary screen, cell-based, HTS | B-score at 10 µM | Anoctamin-1 (Mus musculus), Q8BHY3 | HEK293 TMEM16A/YFP-H148Q/I152L, iodide quench fluorescence; active compounds read low | hit rate 0.3% among 340,000;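 active = fluorescence-ratio B-score plate-corrected deviation score at least 3 library SD below zero, with starting fluorescence score within 5 deviations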;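 also: channel opened by trigger with iodide after compound preincubation; score built on the fluorescence ratio of max minus min over baseline; more negative score means more quench and so TMEM16A activation or potentiation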
CSC inhib: cancer stem cell viability inhibitors, primary screen, luminescence. cancer stem cell-like cells viability. inhibition, % at 7.5 µM. hit rate 1.1% among 300,000; in the data active = inhibition above about 75%; tested in HMLE shEcad cells
ANO1 block: TMEM16A chloride channel inhibitors, primary screen, cell-based, HTS. Anoctamin-1 (Mus musculus), Q8BHY3. normalized B-score (activity score, 25-100; higher = stronger inhibition) at 10 µM. AID 588511, 2011. hit rate 1.2% among 310,000. HEK293 TMEM16A/YFP iodide influx fluorescence, ionomycin;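 active = ratio plate-corrected score three or more library SD toward inhibition, starting fluorescence score within five deviations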;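 also: score derived from kinetic fluorescence span divided by baseline fluorescence per well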
* hit, by the source's call; i = inactive; ? = inconclusive; nt = no result given.

SMILES | MC4R antagonist | MC4R barr agon | Beta cell apopt | ANO1 activ | CSC inhib | ANO1 block
Cc1ncc(CO)c(/C=N/NC(=O)c2cc3c(s2)CCCC3)c1O | 3 | 0 | 88* | i | 72 | i
CCCCN(C=O)c1c(CC)nc2c(OCc3ccccc3C)cccn12 | -2 | -1 | nt | nt | nt | nt
CC(C)(C)c1cnnn1-c1ccc(/C=N/Nc2ccc([N+](=O)[O-])cc2)cc1 | 3 | 0 | 97* | i | 54 | i
Cc1ccc(NC(=S)Nc2ccc(Cl)c(Cl)c2)c(OC(F)F)c1 | 11 | 7 | -7 | i | nt | 100*
OC(c1ccc(F)c(F)c1)c1nc(-c2ccc(F)c(Cl)c2)cs1 (stereo unspecified) | -2 | 0 | nt | nt | nt | nt
CC(C)[C@H](NS(=O)(=O)c1ccccc1F)C(=O)OCC(=O)Nc1cccc(S(N)(=O)=O)c1 | 4 | -1 | -9 | i | -16 | nt
COc1ccccc1-c1cc(NC=O)c2ncc(-c3cccc(C(=O)N(C)C)c3)n2c1 | -48 | 1 | nt | nt | nt | nt
CCC(C)Sc1cccc(-c2nc3cc(C)ccn3c2NCc2ccccc2)c1 (stereo unspecified) | 16 | -2 | -4 | i | 123* | i
COCCn1c(-c2ccc3ccccc3c2)nc2c1c(=O)[nH]c(=O)n2CC(C)C | 16 | 3 | -1 | i | -9 | i
COc1ccccc1C(=O)Nc1cccc2cccnc12 | 12 | -1 | 0 | i | 28 | i
CCCCNC(=O)c1onc(CS(=O)(=O)c2ccccn2)c1C(=O)NCCCC | 4 | -1 | -2 | i | -7 | i
CCCOCc1ccc(O)c2ncccc12 | 10 | -2 | 107* | i | 32 | i
O=C(Nc1nccs1)c1sc2ccccc2c1Cl | -4 | 1 | 20 | i | 40 | i
CC(/C=C1\SC(=S)N(NC(=O)c2ccc(C)cc2)C1=O)=C\c1ccccc1 | 3 | 0 | nt | i | 13 | i
O=C(NCCc1csc(-c2ccccc2)n1)c1c(F)cccc1F | 14 | 1 | 3 | i | -2 | i
COc1ccccc1OCCCCOc1ccccc1C(C)=O | 6 | 4 | 100* | i | 8 | 25*
CC1CCCN(C(=O)c2ccc(NS(=O)(=O)c3cccc([N+](=O)[O-])c3)cc2)C1 (stereo unspecified) | 2 | -3 | 0 | i | nt | i
Cc1ccc(C)c(OCCC(=O)OCC(=O)Nc2ccc(Cl)cn2)c1 | 4 | 9.5* | 0 | i | -20 | i
CCCCCCc1ccc(OC(=O)c2ccncc2)cc1 | -1 | -2 | 0 | i | 10 | i
CCCCNc1c(-c2ccc(SC3CCCCC3)cc2)nc2ccccn12 | 6 | 2 | ? | i | 82* | i
CCCNC(=O)Cn1c(-c2ccc(F)cc2)cc(C(=O)OCC)c1C | 0 | 8.3* | -2 | i | -10 | i
CCOc1cc(/C=N/O)cc(Br)c1OCc1ccc(Cl)cc1 | -2 | 2 | 10 | i | 117* | i
CSCC[C@H](NC(=O)[C@@H]1Cc2ccccc2CN1)C(=O)NC[C@H]1CC[C@H](C(=O)O)CC1 | 3 | -2 | -9 | nt | -6 | i
O=C1c2ccc(Cl)cc2S(=O)(=O)c2cccc(C(=O)N3CCC(Cc4ccccc4)CC3)c21 | 3 | 0 | 3 | i | 123* | nt
CC(C)Oc1ccc(F)cc1-c1cc(C(=O)NCc2ccc(F)cc2)[nH]n1 | 4 | 1 | nt | nt | nt | nt
SMILES | MC4R antagonist | MC4R barr agon | Beta cell apopt | ANO1 activ | CSC inhib | ANO1 block
CCN(CC)CCCNc1oc(-c2ccccc2[N+](=O)[O-])nc1C#N | 5 | 0 | -5 | i | -3 | i
O=C1c2c(Br)c(Br)c(Br)c(Br)c2C(=O)N1c1ccccn1 | 6 | -1 | -11 | i | 84* | i
CCCCn1ccnc1C(=O)c1cccc(S(=O)(=O)N2CC(C)CC(C)C2)c1 (stereo unspecified) | 7 | 1 | nt | i | nt | 100*
COc1ccc(C(=O)Nc2nnc(SCC(=O)NCc3ccco3)s2)c(OC)c1 | 6 | -4 | -5 | i | -2 | i
Cc1nc(NC(=O)COC(=O)/C=C/c2ccco2)c(Cl)cc1Cl | 1 | -1 | 0 | i | 10 | nt
Cc1onc(-c2ccccc2)c1C(=O)NNC(=S)NC(=O)c1ccc(Cl)cc1Cl | -10 | -7 | -5 | i | -1 | 100*
CC(C)(C)c1ccc(C(=O)Cn2nc(C(=O)O)c3ccccc3c2=O)cc1 | 1 | 8.7* | -10 | i | -13 | i
O=C(CCCSc1ccc(Cl)cc1)Nc1ccccc1O | 1 | 3 | 0 | i | -13 | i
Cc1ccc(S(=O)(=O)N2CCC(=O)N(CCOCc3cccc(F)c3)CC2)cc1 | 1 | 8.4* | -5 | i | -2 | i
O=C(CC1NCCc2ccccc21)Nc1ccc(Oc2ccccc2)cc1 (stereo unspecified) | -5 | -2 | nt | i | 95* | i
O=C(Nc1ccncc1)c1cc(-c2ccccc2)nc2ccccc12 | 17 | 9.3* | nt | nt | nt | nt
O=C(Nc1nc2ccc(F)cc2s1)C1CCN(S(=O)(=O)c2cc([N+](=O)[O-])ccc2Cl)CC1 | 13 | 0 | 111* | i | 12 | i
COCCNC(=O)C1(C)CCCN(C(=O)c2cnc3ccccc3n2)C1 (stereo unspecified) | 4 | -1 | nt | nt | nt | nt
C/C(=C\C(=O)c1ccc(Br)cc1)NCc1ccc2c(c1)OCO2 | 3 | -1 | -3 | i | 4 | 100*
Cc1ccc(/C=C/C(=O)c2cc(Br)ccc2OC(=O)c2ccco2)cc1 | -15 | -1 | 8 | i | 93* | i
